This note sets out measurements from ChEMBL document CHEMBL1154620, “Total synthesis and antiproliferative activity screening of (+/-)-aplicyanins A, B and E and related analogues” (2009).

Calls of active or inactive are those of the source. The rule behind the calls is not given here.

Common to all, as to type: functional
In one assay the test system is MDA-MB-231. Kind of assay: Cytotoxicity against human MDA-MB-231 cells after 72 hrs by SRB assay. The gist of the method:
(§1)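 Cells seeded at 5 × 10³/well and grown 24 h; one plate per line fixed at this point as T_z reference. Exposure to vehicle or compound for a further 72 h. Wash in PBS, fix 15 min in 1% glutaraldehyde, stain 30 min at rt with 0.4% SRB, rinse in 1% acetic acid, extract into 10 mM trizma base, read A490. NCI algorithm; GI50 interpolated from dose curves.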
(Sulforhodamine B stains cellular protein and so reports cell mass.)

The test system of the next assay is A549. Put plainly: Cytotoxicity against human A549 cells after 72 hrs by SRB assay. The gist of the method:
as §1

A further assay has as its system HT-29. Put plainly: Cytotoxicity against human HT-29 cells after 72 hrs by SRB assay. The method, boiled down:
as §1

By GI50 is commonly meant the concentration that inhibits growth by half. `CC(=O)/N=C1\NCCC(c2cn(C)c3cc(Br)ccc23)N1` (racemic): the concentration for 50% growth inhibition (GI50) in the assay on MDA-MB-231 (MDA-MB-231, 72 h) came out at 8.02 µM; in the assay with A549 (A549, 72 h), 6.3 µM; in the assay on HT-29 (HT-29, 72 h) it was 4.3 µM.
Take `Cn1cc(C2CCN=C(N)N2)c2ccccc21` (racemic): the concentration for 50% growth inhibition (GI50) in the assay with MDA-MB-231 (MDA-MB-231, 72 h) was found to be 1.71 µM; with A549 (A549, 72 h), 2.67 µM; with HT-29 (HT-29, 72 h), 4.29 µM.
Consider `Cn1cc(C2CCN=C(N)N2)c2ccc(Br)cc21` (racemic), for which the 50% growth inhibitory concentration (GI50) with MDA-MB-231 (MDA-MB-231, 72 h) is 8.79 µM; with A549 (A549, 72 h) it was 9.11 µM; in the assay with HT-29 (HT-29, 72 h), 4.56 µM.
As to `Cn1cc(C2CCN=C(N)N2)c2cc(Br)ccc21` (racemic), the concentration for 50% growth inhibition (GI50) in the assay with MDA-MB-231 (MDA-MB-231, 72 h) turned out to be 25.7 µM; with HT-29 (HT-29, 72 h), 13.7 µM. For the same compound, in the assay on A549, the GI50 result is “inactive”.
Take `Cn1cc(C2CC(=O)N=C(N)N2)c2ccc(Br)cc21` (racemic): in the assay on MDA-MB-231 (MDA-MB-231, 72 h), the GI50 is 2.86 µM. For the same compound, the GI50 result in the assay on A549 and with HT-29 was “inactive” throughout.
Take `NC1=NCCC(c2c[nH]c3cc(Br)ccc23)N1` (racemic): the GI50 in the assay with MDA-MB-231 (MDA-MB-231, 72 h) came to 19.1 µM; in the assay on HT-29 (HT-29, 72 h), 21.1 µM. For the same compound, the GI50 entry in the assay with A549 was “inactive”.
`CC(=O)/N=C1\NCCC(c2c[nH]c3cc(Br)ccc23)N1` (racemic): the 50% growth inhibitory concentration (GI50) in the assay on MDA-MB-231 (MDA-MB-231, 72 h) is 5.67 µM; with A549 (A549, 72 h), 6.86 µM; in the assay on HT-29 (HT-29, 72 h), 2.12 µM.
For `CC(=O)/N=C1\NCCC(c2cn(C)c3ccccc23)N1` (racemic), in that order: 14.4 µM, 10.7 µM and 7.4 µM.
For `CC(=O)/N=C1\NCCC(c2cn(C)c3ccc(Br)cc23)N1` (racemic) the same measures were 0.94 µM, 0.43 µM and 0.31 µM.
Turning to `COn1cc(C2CC(=O)N=C(N)N2)c2cc(Br)c(Br)cc21` (racemic), the GI50 entry in the assay on MDA-MB-231, in the assay on A549 and in the assay with HT-29 was “inactive” each time.
For the compound `COn1cc(C2CC(=O)N=C(N)N2)c2ccccc21` (racemic), the GI50 result in the assay with MDA-MB-231, in the assay on A549 and in the assay on HT-29 was “inactive” in each case.
For the compound `COn1cc(C2CCN=C(N)N2)c2ccccc21` (racemic), the GI50 result in the assay with MDA-MB-231, with A549 and with HT-29 was “inactive” in each case.
`Cn1cc(C2CC(=O)N=C(N)N2)c2cc(Br)ccc21` (racemic): the GI50 entry in the assay on MDA-MB-231, in the assay on A549 and with HT-29 was “inactive” throughout.
Consider `Cn1cc(C2CC(=O)N=C(N)N2)c2ccccc21` (racemic), for which the GI50 result in the assay with MDA-MB-231, in the assay on A549 and with HT-29 was “inactive” throughout.
With `NC1=NC(=O)CC(c2c[nH]c3cc(Br)ccc23)N1` (racemic), the GI50 entry in the assay on MDA-MB-231, in the assay with A549 and with HT-29 was “inactive” each time.
As to `NC1=NC(=O)CC(c2c[nH]c3ccc(Br)cc23)N1` (racemic), the GI50 result in the assay with MDA-MB-231, in the assay with A549 and with HT-29 was “inactive” in each case.
Consider `NC1=NCCC(c2c[nH]c3cc(Br)c(Br)cc23)N1` (racemic), for which the GI50 entry in the assay with MDA-MB-231, in the assay with A549 and with HT-29 was “inactive” each time.
As for `NC1=NCCC(c2c[nH]c3ccc(Br)cc23)N1` (racemic) [APLICYANIN A], the GI50 in the assay on MDA-MB-231 (MDA-MB-231, 72 h) came to 0.27 µM; in the assay on A549 (A549, 72 h) it was 0.27 µM; with HT-29 (HT-29, 72 h), 0.11 µM.
As for `CC(=O)/N=C1\NCCC(c2c[nH]c3ccc(Br)cc23)N1` (racemic) [APLICYANIN B], the GI50 was 0.98 µM in the assay on MDA-MB-231 (MDA-MB-231, 72 h); 0.51 µM in the assay on A549 (A549, 72 h); 0.33 µM in the assay on HT-29 (HT-29, 72 h).
Compound `COn1cc(C2CCN=C(N)N2)c2cc(Br)c(Br)cc21` (racemic) [APLICYANIN E] came in with a GI50 with MDA-MB-231 (MDA-MB-231, 72 h) of 10.9 µM. For the same compound, the GI50 entry in the assay on A549 and in the assay with HT-29 was “inactive” each time.
